Active and inactive are the calls of the source.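 The calls were made as follows: active = rising caspase curve whose AC50 is at most ten times the top dose tested; inconclusive = flat fit between 30 and 70%, or a poor fit; inactive = the rest.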

The first test deals with wild-type MEF caspase activation, Caspase-Glo luminescence, 3 h. The test is described as follows: apoptosis induction in WT mouse fibroblasts – cell-based, wild-type MEF, Caspase-Glo luminescence, dry powder, counter-screen for A1 (Bcl2-A1) inhibitor project, dose response (AID 488902).
Conditions: not given
In a few lines: (§1)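 Test system: unprimed wild-type MEF cells. Technique: luminescence with CaspaseGlo reagent, 1:1 dilution in 50 mM HEPES. Compound dosing: dose-response series from dry powder, 100 nL pinned per well. Read-out: caspase activation. Timing: compound 3 h at 37 °C, 5% CO2, caspase reagent 1 h.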
(A counterscreen serves to expose hits that act by an unwanted route or on another target.)
Consider `COc1ccc(N(C(=O)CCl)C(C(=O)NCCc2ccccc2)c2cccs2)cc1Cl` (stereo not given), for which the AC50 – broadly, the concentration at which the activity in the assay is half-maximal – is 15.5 µM. Still for that read-out and setting: the value for `CCc1cc2c(=O)c(-c3cnn(-c4ccccc4)c3)c(C)oc2cc1OCC(=O)Nc1cccc(C)c1` was 2.93 µM; that for `COc1cc(CN2CCN(c3cc(C)ccc3C)CC2)ccc1O` was > 150 µM (inactive); that for `Cc1cccc(NC(=O)/C(C#N)=C/c2cn(CC(=O)NCc3ccco3)c3ccccc23)c1` was 4.34 µM. Same read-out and setting: as for `Cc1cc(C(=O)CCl)c(C)n1CCc1ccc(Cl)cc1`, the figure is 16.3 µM.

System in a further test: not listed separately
The description is as above. As to conditions: wild-type MEF caspase activation, Caspase-Glo luminescence, 3 h; at 135 µM (top of the series). The method in brief: as §1
For `CC(=O)N[C@H]1[C@H](O[C@H]2CC[C@@]3(C)C(CC[C@]4(C)C3CC=C3[C@@H]5CC(C)(C)CC[C@]5(C(=O)OC5OCC(O)C(O)C5O)C(O)C[C@]34C)C2(C)C)O[C@H](COC2OCC(O)C(OC3OCC(O)C(O)C3O)C2O)[C@@H](O[C@@H]2O[C@@H](C)[C@H](O)[C@@H](O)[C@H]2O[C@@H]2O[C@@H](C)[C@H](O)[C@@H](O)[C@H]2O)[C@@H]1O` (stereo not given in full), the caspase activation was -0.32% (inactive).

Staying with this test, now noted: wild-type MEF caspase activation, Caspase-Glo luminescence, 3 h; at 150 µM (top of the series).
In the case of `Cc1c(CCOC(=O)c2ccc(N3CCOCC3)c([N+](=O)[O-])c2)sc[n+]1CC#N`, the caspase activation is 0.157% (inactive).

Take `O=C(CCl)N=c1sccn1Cc1ccccc1Cl`: the caspase activation was 0.637% (inactive). With `CCOC(=O)CSC1=N/C(=C/c2ccc(-n3cncn3)cc2)C(=O)N1C(C)=O`, the caspase activation is 2.7% (inactive). The same measure, in the same setting: as for `CCc1nnc(NC(=O)c2nc(S(=O)(=O)Cc3ccccc3)ncc2Cl)s1`, the figure is -0.316% (inactive).

Turning to `COc1cccc(C(=O)C(C#N)=C(SC)SC)c1`, the caspase activation was -1.91% (inactive). On the same count and under the same terms, the value for `Cc1ccc(Sc2c([N+](=O)[O-])c(=O)n(C)c3ccccc23)cc1` was 1.56% (inactive); that for `O=C(Oc1cccc(/C=N/Nc2nc(Nc3ccccc3)nc(N3CCOCC3)n2)c1)c1ccco1` was 0.0158% (inactive); that for `Cc1ccc(CS(=O)(=O)c2ncc(Cl)c(C(=O)Nc3nnc(C(C)C)s3)n2)cc1` was -1.41% (inactive). Still for that read-out and setting: the value for `C=C1[C@@H](C)[C@H]2[C@H](Cc3ccccc3)NC(=O)[C@]23OC(=O)/C=C\[C@H](O)CCC[C@@H](C)C/C=C/[C@H]3[C@@H]1O` was 0.465% (inactive). On the same count and under the same terms, the value for `CC(=O)OC(C)(C)/C=C/C(=O)[C@](C)(O)C1[C@H](O)C[C@@]2(C)C3CC=C4C(C[C@H](O)C(=O)C4(C)C)[C@]3(C)C(=O)C[C@]12C` (stereo not given in full) was 0.64% (inactive); that for `Nc1nc(F)nc2c1ncn2[C@@H]1O[C@H](CO)[C@@H](O)[C@H]1O` was -0.43% (inactive); that for `CC(C)(C)n1nc(-c2ccc(Cl)cc2)c2c(N)ncnc21` was 2.53% (inactive).

For the molecule `COc1cc(/C=C(/C#N)c2nc3ccccc3[nH]2)ccc1OCC(=O)Nc1ccccc1C(C)C`, the caspase activation is 0.773% (inactive). Still for that read-out and setting: the value for `CCSc1nnc(NC(=O)c2nc(S(=O)(=O)Cc3ccc(F)cc3)ncc2Cl)s1` was -2.01% (inactive).

With `C/C1=C/C(=O)O[C@@H]2C[C@@H](CC[C@H](C)/C=C\CC1)O[C@@](O)(C1CSC(=O)N1)C2` (stereo not given in full), the caspase activation is 0.912% (inactive). On the same count and under the same terms, the value for `Cc1cccc(CS(=O)(=O)c2ncc(Cl)c(C(=O)Nc3nnc(C(C)C)s3)n2)c1` was -1.13% (inactive); that for `C=C1[C@@H](C)[C@H]2[C@H](Cc3ccccc3)NC(=O)[C@]23[C@H](OC(C)=O)/C=C/[C@](C)(O)C(=O)[C@@H](C)C/C=C/[C@H]3[C@@H]1O` was -0.119% (inactive).

Consider `Cn1c(=NC(=O)CCl)sc2ccccc21`, for which the caspase activation is 0.0802% (inactive). Still for that read-out and setting: the value for `Cc1c(C=O)c(C=O)c(C)n1Cc1ccccc1` was 1.13% (inactive).

For the origin of these results see PubChem BioAssay AID488902 (Broad Institute, 2010).
